Where “and” joins values, the source holds several entries; their conditions need not be identical. Equal entries are not always repeated. Where two headings read alike, the source gives them in different places.
Columns and labels:
PKC = assay: Effect of PKC inhibition on CCK- and TPA-stimulated pY416 Yes phosphorylation; type: cell-based, rat
Summary of the method: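 Rat acini were pretreated with the PKC inhibitor GF109203X (5 µM) during preincubation, then incubated with 100 nM CCK (1 min) or 1 µM TPA (2.5 min) at 37 °C. Lysates were immunoprecipitated with anti-Yes and blotted for pY416 Src family and total Yes, quantified by densitometry. Results are expressed as % of control, mean ± S.E., n=4.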

Yes kinase [1] = type: cell-based, rat; conditions: for Yes pY416 phosphorylation, time course, 1 min: 1 min incubation; for tmax (Yes pY416 phosphorylation) / t1/2 (Yes pY416 phosphorylation): CCK (100 nM) or TPA (1 µM)
Summary of the method: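 Collagenase-dispersed rat acini were preincubated 2 h at 37 °C, then incubated with CCK (100 nM) or TPA (1 µM) for times up to 15 min. Yes was immunoprecipitated (4 µg anti-Yes, protein G, overnight 4 °C), then blotted for pY416 and total Yes and read by densitometry. Values are % of zero-time control, mean ± S.E., n=7, with t1/2 from curve fitting.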

Yes kinase [2] = type: cell-based, rat; conditions: for association of Yes with p125FAK, PYK2, PI3K, PKD, p130Cas, Shc and PKCδ (Co-IP) / association of Yes with Raf, Cbl or ERK1/2 (Co-IP): CCK 100 nM 2.5 min or TPA 1 µM 5 min; for association of Yes with p125FAK, PYK2, PI3K, PKD, p130Cas, Shc and PKCδ (Co-IP): 8 experiments; for association between Yes and PI3K / association of Yes with autophosphorylated forms pY397 p125FAK and pY402 PYK2: CCK or TPA; for direct association of Raf, Cbl or ERK1/2 with Yes, reverse Co-IP: Cbl or ERK1/2 antibodies, detection with Yes antibodies; for association of Yes with Cbl or Erk 1/2 (Co-IP), discussion / association of Yes with focal adhesion kinases, PKCδ, Shc, p130Cas, PI3K, PTEN and PKD (Co-IP): TPA and CCK, physiological and supramaximal concentrations
Lyn [3] = conditions: pancreatic acini; cited from earlier work
PKC-δ and Src = conditions: PC-12 cells and parotid cells; cited from earlier work
[4] = system: endoplasmic reticulum Ca^2+-ATPase; assay: Effect of Ca2+ depletion on CCK- and TPA-stimulated pY416 Yes phosphorylation; type: cell-based, rat; conditions: for inhibition of TPA-/CCK-stimulated Yes activation (thapsigargin, words): TPA and CCK as stimulants
[5] = system: [Ca^2+i] increase stimulated by CCK; conditions: thapsigargin, calcium-free medium; cited from earlier work
Lyn [6] = conditions: cited from earlier work
Yes kinase [7] = type: cell-based, rat
Summary of the method: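 Rat pancreatic acini were prepared by collagenase digestion, preincubated 2 h at 37 °C in HEPES buffer (pH 7.45), then exposed to graded concentrations of CCK or CCK-JMV at 37 °C. Yes was immunoprecipitated from lysates and immunoblotted for pY416 Src family, with total Yes as loading control, and quantified by densitometry.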

Yes = conditions: cited from earlier work; for activation of Yes by EGF and PDGF: hepatocytes and fibroblasts
SFK = conditions: cited from earlier work
Fyn = conditions: cited from earlier work
Src = conditions: cited from earlier work
Hck = conditions: endothelial cells; cited from earlier work
adenylate cyclase = conditions: cited from earlier work; for activation of PLC cascades or adenylate cyclase: pancreatic acinar cell; for adenylate cyclase activation: rat pancreatic acini
Akt = assay: pS473 Akt phosphorylation by pancreatic growth factors; type: cell-based; conditions: rat pancreatic acini; data not shown
cSrc = conditions: murine fibroblasts; cited from earlier work
CCK2 receptors = assay: CCK2 receptor ligands: pY416 Yes phosphorylation in rat pancreatic acini; type: cell-based; conditions: gastrin 10 nM, 1 min
[8] = from CCK-JMV partial stimulation

CN(C)CCCn1cc(C2=C(c3c[nH]c4ccccc34)C(=O)NC2=O)c2ccccc21 [GF109203X]
decrease in CCK-stimulated activation of Yes by PKC inhibitor (PKC; GF109203X + CCK): 80%
inhibition of TPA-/CCK-stimulated Yes activation (PKC inhibitor, words) (PKC; TPA and CCK as stimulants): inhibit TPA−/CCK-stimulated Yes

CCCCCCCCCCCCCC(=O)O[C@@H]1[C@@H](C)[C@@]2(O)[C@@H](C=C(CO)C[C@]3(O)C(=O)C(C)=C[C@@H]23)[C@@H]2C(C)(C)[C@]12OC(C)=O [TPA, 12-O-tetradecanoylphorbol-13-acetate]
Yes pY416 phosphorylation, time course, 1 min (Yes kinase [1]; means±S.E., 7 experiments): 153±25 % of control
tmax (Yes pY416 phosphorylation) (Yes kinase [1]; 7 experiments): 2.49±0.29 min
t1/2 (Yes pY416 phosphorylation) (Yes kinase [1]; means±S.E., 7 experiments): 1.25±0.24 min
Yes pY416 phosphorylation, time course, 2.5 min (Yes kinase [1]; TPA, 2.5 min, means±S.E., 7 experiments, p<0.05): 266±47 % of control
duration of increased Yes pY416 phosphorylation (Yes kinase [1]; sustained increase): 15 min
association of Yes with p125FAK, PYK2, PI3K, PKD, p130Cas, Shc and PKCδ (Co-IP) (Yes kinase [2]): produced an increase in the association of Yes
association of Yes with Raf, Cbl or ERK1/2 (Co-IP) (Yes kinase [2]; data not shown): not with Raf, Cbl or ERK1/2
association between Yes and PI3K (Yes kinase [2]): stimulated an association between Yes and PI3K
association of Yes with autophosphorylated forms pY397 p125FAK and pY402 PYK2 (Yes kinase [2]): stimulates an association of Yes with each of their specific autophosphorylated forms
direct association of Raf, Cbl or ERK1/2 with Yes, reverse Co-IP (Yes kinase [2]): did not obtained any stimulated direct association with Yes
association of Yes with Cbl or Erk 1/2 (Co-IP), discussion (Yes kinase [2]): not with Cbl or Erk 1/2
association of Yes with focal adhesion kinases, PKCδ, Shc, p130Cas, PI3K, PTEN and PKD (Co-IP) (Yes kinase [2]): stimulate the association of Yes
association of Lyn with PKC-δ, Shc, p125FAK and Pyk-2 (Lyn [3]): stimulated its association with PKC-δ, Shc, p125FAK and Pyk-2
association of PKC-δ and Src (PKC-δ and Src): neither TPA nor carbachol stimulated the association of PKC-δ and Src

C/C=C(/C)C(=O)O[C@H]1C(C)=C2[C@H]([C@@H]1OC(=O)CCCCCCC)[C@@](C)(OC(C)=O)C[C@H](OC(=O)CCC)[C@@]1(O)[C@H]2OC(=O)[C@@]1(C)O [Thapsigargin]
inhibition of TPA-/CCK-stimulated Yes activation (thapsigargin, words) [4]: inhibit TPA−/CCK-stimulated Yes
inhibition of TPA-/CCK-stimulated Yes activation (thapsigargin, words) ([4]; listed as thapsigargin): did not completely inhibit CCK-stimulated Yes activation
reduction of CCK-stimulated Yes activation by thapsigargin (Ca2+ depletion) ([4]; thapsigargin, calcium-depleting conditions, + CCK): 71%
inhibition of CCK-stimulated [Ca2+]i increase [5]: completely inhibit

C[N+](C)(C)CCOC(N)=O [carbachol]
Lyn activation in pancreatic acinar cells (Lyn [6]): activated
association of PKC-δ and Src (PKC-δ and Src): neither TPA nor carbachol stimulated the association of PKC-δ and Src

COOH-terminal octapeptide of cholecystokinin [CCK]
maximal stimulation of Y416 phosphorylation of Yes (Yes kinase [7]; CCK 100 nM, means±S.E., 5 experiments): 280±16 % of control
lowest concentration with detectable increase in Y416 phosphorylation of Yes (Yes kinase [7]; CCK dose-response): 10 pM
share of CCK stimulation of Yes mediated by high affinity CCK1 receptor state (Yes kinase [7]; [8]): 64%
share of CCK stimulation of Yes mediated by low affinity CCK1 receptor state (Yes kinase [7]; [8]): 36%
Yes pY416 phosphorylation, time course, 1 min (Yes kinase [1]; means±S.E., 7 experiments): 310±43 % of control
tmax (Yes pY416 phosphorylation) (Yes kinase [1]; 7 experiments): 1 min and 0.98±0.14 min
t1/2 (Yes pY416 phosphorylation) (Yes kinase [1]; means±S.E., 7 experiments): 0.309±0.042 min and 0.31±0.04 min
Yes pY416 phosphorylation, time course, 30 s (Yes kinase [1]; CCK, 30-second incubation, means±S.E., 7 experiments, p<0.05): 278±27 % of control
association of Yes with p125FAK (Co-IP), low CCK (Yes kinase [2]; CCK 100 pM and 0.1 nM, 2.5 min): not with ^p125FAK
association of Yes with Raf, Cbl or ERK1/2 (Co-IP), low CCK (Yes kinase [2]; CCK 100 pM and 0.1 nM, data not shown): with Raf, Cbl or ERK1/2 (data not shown)
association of Yes with p125FAK, PYK2, PI3K, PKD, p130Cas, Shc and PKCδ (Co-IP) (Yes kinase [2]): produced an increase in the association of Yes
association of Yes with Raf, Cbl or ERK1/2 (Co-IP) (Yes kinase [2]; data not shown): not with Raf, Cbl or ERK1/2
association between Yes and PI3K (Yes kinase [2]): stimulated an association between Yes and PI3K
association of Yes with autophosphorylated forms pY397 p125FAK and pY402 PYK2 (Yes kinase [2]): stimulates an association of Yes with each of their specific autophosphorylated forms
direct association of Raf, Cbl or ERK1/2 with Yes, reverse Co-IP (Yes kinase [2]): did not obtained any stimulated direct association with Yes
association of Yes with Cbl or Erk 1/2 (Co-IP), discussion (Yes kinase [2]): not with Cbl or Erk 1/2
association of Yes with focal adhesion kinases, PKCδ, Shc, p130Cas, PI3K, PTEN and PKD (Co-IP) (Yes kinase [2]): stimulate the association of Yes
Lyn activation in pancreatic acinar cells (Lyn [6]): activated
activation of Yes through CCK2 receptors (Yes; rat pancreatic acinar cell line AR42J): activate Yes through CCK2 receptors
association of Lyn with PKC-δ, Shc, p125FAK and Pyk-2 (Lyn [3]): stimulated its association with PKC-δ, Shc, p125FAK and Pyk-2

Endothelin-1: interacts with ET-1 and ET-3 receptors in the pancreatic acinar cell
Lyn activation in pancreatic acinar cells (Lyn [6]): weakly stimulated
SFK activation by endothelin (SFK; different cells): activates SFKs in different cells
Fyn activation by endothelin (Fyn; endothelial cells): activated the SFK Fyn
Src inhibition by endothelin (Src; endothelial cells): inhibited
Yes activity with endothelin (Yes; endothelial cells): unaltered
Hck inhibition by endothelin (Hck): inhibited
activation of PLC cascades or adenylate cyclase (adenylate cyclase): does not activate PLC cascades nor activate adenylate cyclase
activation of PLC cascades or adenylate cyclase (adenylate cyclase; listed as endothelin): does not stimulate phospholipase C or adenylate cyclase

Epidermal growth factor (NSNTGCPPSYDGYCLNGGVCMYVESVDRYVCNCVIGYIGERCQHRDLRWWKLR; UniProt P07522 974-1026, looked up) [EGF]
pS473 Akt phosphorylation (Akt): stimulated pS473 Akt phosphorylation
cSrc activation (cSrc): activate the SFK, cSrc
activation of Yes by EGF and PDGF (Yes): stimulated activation of Yes

Gastrin
pY416 Yes phosphorylation by gastrin (CCK2 receptors): did not produce any increase in pY416 Yes phosphorylation

Secretin: activates adenylate cyclase in rat pancreatic acini
Lyn activation in pancreatic acinar cells (Lyn [6]): weakly stimulated
SFK activation by secretin (SFK; other studies): activated the SFKs
adenylate cyclase activation (adenylate cyclase): activates adenylate cyclase

basic fibroblast growth factor [bFGF]
pS473 Akt phosphorylation (Akt): stimulated pS473 Akt phosphorylation
SFK activation in pancreatic acinar cells (SFK; bFGF, pancreatic acinar cells): not activate SFK
cSrc activation (cSrc): activate the SFK, cSrc

bombesin
Lyn activation in pancreatic acinar cells (Lyn [6]): activated

insulin-like growth factor 1 [IGF-1]
pS473 Akt phosphorylation (Akt): stimulated pS473 Akt phosphorylation
Src activation by IGF (Src; differentiating preadipocytes): stimulates Src activation

insulin: pancreatic growth factor
pS473 Akt phosphorylation (Akt): stimulated pS473 Akt phosphorylation
SFK activation by insulin (SFK; skeletal muscle cells): stimulates SFK activation
Fyn activation by insulin (Fyn; ovarian cells): stimulates Fyn activation

platelet-derived growth factor [PDGF]
pS473 Akt phosphorylation (Akt): stimulated pS473 Akt phosphorylation
cSrc activation (cSrc): activate the SFK, cSrc
activation of Yes by EGF and PDGF (Yes): stimulated activation of Yes

vasoactive intestinal peptide [VIP]
adenylate cyclase activation (adenylate cyclase): activates adenylate cyclase

Reference: publication PMC3404614 (Biochimica et Biophysica Acta, 2012)
